Source: ChEMBL document CHEMBL1156332, “Polysubstituted pyrazoles, part 6. Synthesis of some 1-(4-chlorophenyl)-4-hydroxy-1H-pyrazol-3-carbonyl derivatives linked to nitrogenous heterocyclic ring systems as potential antitumor agents” (2010)
Activity calls are given as the source filed them. No cut-off for these calls is given here.

Legend:
Assay type in all cases: functional
CCRF-CEM = test: Growth inhibition of human CCRF-CEM cells after 48 hrs by sulforhodamine B assay
Summary of the method: (§1)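 NCI 60-line panel, five concentrations (0.01–100 µM) from DMSO stock diluted in medium with gentamicin. Cells were plated 24 h before dosing, with time-zero plates fixed at drug addition, then exposed 48 h at 37 °C, 5% CO₂. Adherent cells were fixed with cold TCA (10% final) and suspension cells with 16% TCA. Staining used 0.4% SRB, solubilised in 10 mM Tris and read at 515 nm. GI₅₀ was taken from log concentration–% growth curves.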

K562 = test: Growth inhibition of human K562 cells after 48 hrs by sulforhodamine B assay; summary of the method: as §1
MOLT-4 = test: Growth inhibition of human MOLT4 cells after 48 hrs by sulforhodamine B assay; details: MOLT-4, 48 h; summary of the method: as §1
RPMI-8226 = test: Growth inhibition of human RPMI8226 cells after 48 hrs by sulforhodamine B assay; details: RPMI-8226, 48 h; summary of the method: as §1
SR = test: Growth inhibition of human SR cells after 48 hrs by sulforhodamine B assay
Summary of the method: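 Suspension leukemia line pre-incubated 24 h at 37 °C, 5% CO2; time-zero plates fixed at drug addition. Five drug concentrations were made by serial dilution from DMSO stocks and applied for 48 h. Settled cells were fixed with 80% TCA (16% final), stained with 0.4% SRB in 1% acetic acid, solubilized in 10 mM Tris base, and read at 515 nm. GI50 = concentration giving 50% decrease in net growth.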

EKVX = test: Growth inhibition of human EKVX cells after 48 hrs by sulforhodamine B assay; summary of the method: as §1
HOP-62 = test: Growth inhibition of human HOP62 cells after 48 hrs by sulforhodamine B assay; details: HOP-62, 48 h; summary of the method: as §1
HOP-92 = test: Growth inhibition of human HOP92 cells after 48 hrs by sulforhodamine B assay; details: HOP-92, 48 h; summary of the method: as §1
NCI-H226 = test: Growth inhibition of human NCI-H226 cells after 48 hrs by sulforhodamine B assay; details: NCI-H226, 48 h; summary of the method: as §1
NCI-H23 = test: Growth inhibition of human NCI-H23 cells after 48 hrs by sulforhodamine B assay; details: NCI-H23, 48 h; summary of the method: as §1
[1] = Growth inhibition of human NCI-H322 cells after 48 hrs by sulforhodamine B assay; details: NCI-H322, 48 h; summary of the method: as §1
NCI-H460 = test: Growth inhibition of human NCI-H460 cells after 48 hrs by sulforhodamine B assay; details: NCI-H460, 48 h; summary of the method: as §1
NCI-H522 = test: Growth inhibition of human NCI-H522 cells after 48 hrs by sulforhodamine B assay; details: NCI-H522, 48 h; summary of the method: as §1
HCT-116 = test: Growth inhibition of human HCT116 cells after 48 hrs by sulforhodamine B assay; details: HCT-116, 48 h; summary of the method: as §1
HT-29 = test: Growth inhibition of human HT-29 cells after 48 hrs by sulforhodamine B assay; details: HT-29, 48 h; summary of the method: as §1
KM12 = test: Growth inhibition of human KM12 cells after 48 hrs by sulforhodamine B assay; details: KM12, 48 h; summary of the method: as §1
SF-539 = test: Growth inhibition of human SF539 cells after 48 hrs by sulforhodamine B assay; details: SF-539, 48 h
Summary of the method: (§2)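 Adherent lines plated and held 24 h at 37 °C, 5% CO2, 100% humidity; time-zero plates TCA-fixed at drug addition. Drugs from DMSO stocks were made into five concentrations by 10-fold or half-log serial dilution and applied for 48 h continuous exposure. Cells were fixed with cold TCA (10% final) for 60 min at 4 °C, then stained with 0.4% SRB in 1% acetic acid for 10 min. Dye was solubilized in 10 mM Tris base and read at 515 nm. GI50 was taken from log concentration–growth curves.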

LOX IMVI = test: Growth inhibition of human LOXIMVI cells after 48 hrs by sulforhodamine B assay; summary of the method: as §1
M14 = test: Growth inhibition of human M14 cells after 48 hrs by sulforhodamine B assay; details: M14, 48 h; summary of the method: as §1
SK-MEL-2 = test: Growth inhibition of human SK-MEL-2 cells after 48 hrs by sulforhodamine B assay; summary of the method: as §2
SK-MEL-28 = test: Growth inhibition of human SK-MEL-28 cells after 48 hrs by sulforhodamine B assay; details: SK-MEL-28, 48 h; summary of the method: as §2
IGROV-1 = test: Growth inhibition of human IGROV1 cells after 48 hrs by sulforhodamine B assay; details: IGROV-1, 48 h; summary of the method: as §1
OVCAR-3 = test: Growth inhibition of human OVCAR-3 cells after 48 hrs by sulforhodamine B assay; details: OVCAR-3, 48 h; summary of the method: as §1
SK-OV-3 = test: Growth inhibition of human SKOV3 cells after 48 hrs by sulforhodamine B assay; details: SK-OV-3, 48 h; summary of the method: as §2
PC-3 = test: Growth inhibition of human PC3 cells after 48 hrs by sulforhodamine B assay; details: PC-3, 48 h; summary of the method: as §1
DU-145 = test: Growth inhibition of human DU145 cells after 48 hrs by sulforhodamine B assay; details: DU-145, 48 h; summary of the method: as §1
BT-549 = test: Growth inhibition of human BT549 cells after 48 hrs by sulforhodamine B assay; details: BT-549, 48 h; summary of the method: as §1
T47D = test: Growth inhibition of human T47D cells after 48 hrs by sulforhodamine B assay; summary of the method: as §2
[2] = Cytotoxicity against human renal cancer cells after 48 hrs by sulforhodamine B assay; details: Cancer cell lines
Summary of the method: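 NCI five-dose screen: about 60 human tumour lines grouped into nine subpanels were plated and incubated 24 h before dosing. Compounds went in as DMSO stock and were diluted in medium to five final concentrations (0.01–100 µM). Exposure was 48 h continuous at 37 °C, 5% CO₂, followed by TCA fixation and SRB staining read at 515 nm. Per-line GI₅₀, TGI and LC₅₀ came from log concentration–% growth curves, averaged per subpanel as MG-MID.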

| SMILES | GI50 (CCRF-CEM) | GI50 (RPMI-8226) | GI50 (EKVX) | GI50 (HOP-62) | GI50 (HOP-92) | GI50 (NCI-H226) | GI50 (NCI-H23) | GI50 [1] | GI50 (NCI-H460) | GI50 (NCI-H522) | GI50 (HCT-116) | GI50 (HT-29) | GI50 (KM12) | GI50 (SF-539) | GI50 (LOX IMVI) | GI50 (M14) | GI50 (SK-MEL-28) | GI50 (IGROV-1) | GI50 (OVCAR-3) | GI50 (SK-OV-3) | further results |
| --- | --- | --- | --- | --- | --- | --- | --- | --- | --- | --- | --- | --- | --- | --- | --- | --- | --- | --- | --- | --- | --- |
| N#Cc1cnn(C(=O)c2nn(-c3ccc(Cl)cc3)cc2O)c1N | 280 nM | 210 nM | 380 nM | 340 nM | 400 nM | 370 nM | 370 nM | 440 nM | 190 nM | 210 nM | 260 nM | 1190 nM | 380 nM | 320 nM | 440 nM | 480 nM | 630 nM | 360 nM | 550 nM | 520 nM | GI50 (K562; K562, 48 h): 250 nM; GI50 (MOLT-4): 290 nM; GI50 (SR): 280 nM; GI50 (SK-MEL-2; SK-MEL-2, 48 h): 910 nM; GI50 (PC-3): 330 nM; GI50 (DU-145): 570 nM; GI50 (BT-549): 290 nM; GI50 (T47D): 300 nM; GI50 [2]: 360 nM; LC50 [2]: 75000 nM; TGI [2]: 8990 nM |
| O=C(c1nn(-c2ccc(Cl)cc2)cc1O)n1nc(-c2ccco2)cc1C(F)(F)F | 690 nM | 1420 nM | 1990 nM | 1980 nM | 4900 nM | 2710 nM | 5590 nM | 830 nM | 780 nM | 2670 nM | 2000 nM | 4560 nM | 5880 nM | 2810 nM | 2370 nM | 4280 nM | 9220 nM | 920 nM | 1720 nM | 3550 nM | GI50 (K562; K562, 48 h): 1720 nM; GI50 (MOLT-4): 2550 nM; GI50 (SK-MEL-2; SK-MEL-2, 48 h): 3820 nM; GI50 (PC-3): 26300 nM; GI50 (DU-145): 10500 nM; GI50 (BT-549): 1140 nM; GI50 (T47D): 4160 nM; GI50 [2]: 3850 nM; TGI [2]: 75600 nM |
| O=C1CC(=O)N(C(=O)c2nn(-c3ccc(Cl)cc3)cc2O)N1 | 420 nM | 380 nM | 850 nM | 510 nM | 500 nM | 730 nM | 490 nM | 530 nM | 310 nM | 300 nM | 340 nM | 580 nM | 1160 nM | 370 nM | 1370 nM | 710 nM | 5260 nM | 380 nM | 930 nM | 1920 nM | GI50 (K562; K562, 48 h): 290 nM; GI50 (MOLT-4): 410 nM; GI50 (SR): 260 nM; GI50 (SK-MEL-2): inactive; GI50 (PC-3): 360 nM; GI50 (DU-145): 980 nM; GI50 (BT-549): 370 nM; GI50 (T47D): 450 nM; GI50 [2]: 850 nM; TGI [2]: 71800 nM |
| Cc1cc(C)n(C(=O)c2nn(-c3ccc(Cl)cc3)cc2O)n1 | 3660 nM | 3340 nM | 4870 nM | 5210 nM | 4520 nM | 4660 nM | 3310 nM | 6170 nM | 2380 nM | 7370 nM | 3420 nM | 3290 nM | 5070 nM | 3050 nM | 3940 nM | 4690 nM | 6280 nM | 3160 nM | 1270 nM | 7040 nM | GI50 (K562): inactive; GI50 (SR): inactive; GI50 (PC-3): 7050 nM; GI50 (DU-145): 6230 nM; GI50 (BT-549): 2190 nM; GI50 (T47D): 3660 nM; GI50 [2]: 4520 nM; TGI [2]: 71300 nM |
| Cc1c2c(nn1C(=O)c1nn(-c3ccc(Cl)cc3)cc1O)-c1ccccc1CC2 | 57 nM | 38 nM | 71 nM | 44 nM | 52 nM | 45 nM | 41 nM | 54 nM | 28 nM | 55 nM | 34 nM | 241 nM | 70 nM | 41 nM | 75 nM | 96 nM | 92 nM | 43 nM | 99 nM | 160 nM | GI50 (K562; K562, 48 h): 30 nM; GI50 (MOLT-4): 43 nM; GI50 (SK-MEL-2; SK-MEL-2, 48 h): 5540 nM; GI50 (PC-3): 37 nM; GI50 (DU-145): 50 nM; GI50 (BT-549): 29 nM; GI50 (T47D): 59 nM; GI50 [2]: 92 nM; TGI [2]: 67700 nM |
| CC1=NN(C(=O)c2nn(-c3ccc(Cl)cc3)cc2O)C(=O)C1 | 420 nM | 1660 nM | 2210 nM | 1330 nM | 3670 nM | 1400 nM | 2900 nM | 850 nM | 370 nM | 2840 nM | 680 nM | 6160 nM | 2270 nM | 1700 nM | 1550 nM | 1780 nM | 3060 nM | 510 nM | 1210 nM | 1530 nM | GI50 (K562; K562, 48 h): 650 nM; GI50 (MOLT-4): 1870 nM; GI50 (SR): 420 nM; GI50 (DU-145): 5220 nM; GI50 (BT-549): 650 nM; GI50 (T47D): 2660 nM; GI50 [2]: 1670 nM; TGI [2]: 77000 nM |
